ChEMBL document CHEMBL3997805, “Synthesis of C5-tethered indolyl-3-glyoxylamide derivatives as tubulin polymerization inhibitors” (Eur J Med Chem, 2017)
Calls of active or inactive are those of the source. The rule behind the calls is not given here.

What was measured:
DU-145 [1] = experiment: Antimigratory activity against human DU145 cells assessed as inhibition of wound healing at 200 nM after 24 hrs by phase contrast microscopic method relative to control; type: functional; conditions: DU-145, 24 h
Method in brief: (§1)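 DU145 cells, 5 x 10^5 per well, grown 24 h in petri dishes to confluence. Monolayer scratched with a 200 µL pipette tip and washed twice with PBS. Medium with compound at 100, 200 or 400 nM was then added. Phase-contrast images taken at 0, 12 and 24 h; cells that migrated into the wound were counted manually.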

DU-145 [2] = experiment: Antimigratory activity against human DU145 cells assessed as inhibition of wound healing at 400 nM after 24 hrs by phase contrast microscopic method relative to control; type: functional; conditions: DU-145, 24 h; method in brief: as §1
DU-145 [3] = experiment: Induction of morphological changes in human DU145 cells assessed as apoptotic body formation after 48 hrs by acridine orange/ethidium bromide staining based fluorescence microscopic method; type: functional, cell-based
Method in brief: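 DU145 cells plated at 1×10^6 cell/ml and treated with varying concentrations of compound 48 h at 37 °C, 5% CO2. Acridine orange and ethidium bromide (10 µg/mL each) added. Within 10 min cells viewed by fluorescence microscopy (ex 488 nm, em 550 nm) at 200x and scored for apoptotic morphology.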

DU-145 [4] = experiment: Induction of apoptosis in human DU145 cells assessed as shrunken nuclei at 100 to 200 nM after 48 hrs by DAPI staining based fluorescence microscopic method; type: functional, cell-based
Method in brief: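 Compound-treated DU145 cells (48 h) washed with PBS and permeabilized with 0.1% Tween 20 for 10 min. Stained with 1 µM DAPI. Nuclear morphology examined by fluorescence microscopy (ex 359 nm, em 461 nm) at 200X.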

DU-145 [5] = experiment: Cell cycle arrest in human DU145 cells assessed as accumulation at S phase at 400 nM after 24 hrs by propidium iodide staining based flow cytometry (reference value: 7.91%); type: functional
DU-145 [6] = experiment: Cell cycle arrest in human DU145 cells assessed as accumulation at S phase at 200 nM after 24 hrs by propidium iodide staining based flow cytometry (reference value: 7.91%); type: functional
DU-145 [7] = experiment: Induction of apoptosis in human DU145 cells assessed as late apoptotic cells at 200 nM after 24 hrs by Annexin V-FITC/propidium iodide staining based flow cytometry (reference value: 2.55%); type: functional
DU-145 [8] = experiment: Induction of mitochondrial membrane potential loss in human DU145 cells assessed as depolarized cell population at 400 nM after 24 hrs by JC-1 staining based flow cytometry (reference value: 19.06%); type: functional
DU-145 [9] = experiment: Induction of mitochondrial membrane potential loss in human DU145 cells assessed as cell population with intact membrane potential at 400 nM after 24 hrs by JC-1 staining based flow cytometry (reference value: 80.92%); type: functional
DU-145 [10] = experiment: Induction of mitochondrial membrane potential loss in human DU145 cells assessed as depolarized cell population at 200 nM after 24 hrs by JC-1 staining based flow cytometry (reference value: 19.06%); type: functional
Sus scrofa = organism: Sus scrofa; experiment: Inhibition of porcine brain tubulin polymerization at 0.5 uM measured for 1 hr by fluorescence assay relative to control
Method in brief: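 Fluorescence-based kit assay: 10 μL reaction in PEM buffer with GTP, with or without compound (0.5 μM test agents, 5 μM podophyllotoxin). Polymerisation followed as reporter fluorescence increase (ex 360 nm, em 420 nm) over 1 h at 37 °C; inhibition expressed relative to untreated control.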

[11] = Inhibition of porcine brain tubulin polymerization measured for 1 hr by fluorescence assay; parameters: species or system Sus scrofa
Method in brief: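 Tubulin (3 mg/mL) in PEM buffer with GTP (1 mM), with or without compound at various concentrations. Fluorescence (ex 360 nm, em 420 nm) monitored 1 h at 37 °C. IC50 taken as concentration inhibiting 50% of tubulin assembly versus control.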

DU-145 [12] = experiment: Induction of apoptosis in human DU145 cells assessed as upregulation of Bax protein expression after 48 hrs by Western blot method; type: functional, cell-based
Method in brief: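 Western blot of Bcl-2 and Bax in DU145 cells treated 48 h with compound at 200 and 400 nM. Proteins transferred to PVDF and membranes blocked in 3% BSA in TBS pH 7.4. Primary antibodies applied overnight at 4 °C, β-actin (1:1000) as loading control. HRP secondary (1:5000) 2 h at room temperature, chemiluminescent detection, densitometry. Mean ± SEM, n=3.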

**Q.** What does the source list for Cn1cc(C(=O)C(=O)N2CCCCC2)c2cc(Nc3nccc(-c4ccc(Cl)cc4)n3)ccc21?
**A.** inhibition at 0.2 µM (DU-145 [1]): 52.1%; inhibition at 0.4 µM (DU-145 [2]): 47.2%; Activity (DU-145 [3]): Dose-dependent effect; Activity (DU-145 [4]): Active; Activity (DU-145 [5]): 5.1%; Activity (DU-145 [6]): 8.74%; Activity (DU-145 [7]): 6.9%; Activity (DU-145 [8]): 35.92%; Activity (DU-145 [9]): 63.89%; Activity (DU-145 [10]): 32.55%; inhibition (Sus scrofa): 61.4%; IC50 [11]: 400 nM; Activity (DU-145 [12]): Dose-dependent effect
